From ChEMBL document CHEMBL1132302, “Identification of pharmacokinetically stable 3, 10-dibromo-8-chlorobenzocycloheptapyridine farnesyl protein transferase inhibitors with potent enzyme and cellular activities” (J Med Chem, 1999)

Columns and labels:
[1] = biological target: T1, Protein farnesyltransferase (Homo sapiens, UniProt P49354+P49356); experiment: Inhibitory activity against Hras Farnesyltransferase (FPT).; format: protein-complex assay
[2] = biological target: T1, Protein farnesyltransferase; experiment: Effect on Ras processing in Cos-1 monkey kidney cells expressing either H-Ras-Val 12-CVLS or H-Ras-Val12.; format: functional, cell-based, Cercopithecidae
Method in brief: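 Ras processing was tested in Cos-1 monkey kidney cells transiently expressing H-Ras-Val12-CVLS or H-Ras-Val12. IC50 values are single-point determinations.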

NIH-3T3 (Mus musculus) [3] = experiment: inhibition of tumor colony formation in soft agar
[4] = (§1) Bioavailability in mouse (nude) using 20% aqueous hydroxypropyl-beta-cyclodextrin (HPbetaCD) as vehicle 25 mg/kg; format: ADME, organism-based; conditions: nude, in vivo
[5] = (§2) Area under curve was determined using 20%aqueous hydroxypropyl-beta-cyclodextrin (HPbetaCD) as vehicle. Compound was administered intravenously to nude mice at a dose of 25 mg/kg; format: ADME, organism-based; design: dose 25 mg/kg, route intravenous; conditions: mouse, in vivo, iv
Method in brief: (§3)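 Nude mice were dosed at 25 mpk, intravenously or orally as the line states, in 20% aqueous hydroxypropyl-β-cyclodextrin or 0.4% aqueous methyl cellulose. Serum was sampled over 24 h. Each time point came from sera of different animals.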

[6] = Maximum concentration (Cmax) using 20%aqueous hydroxypropyl-beta-cyclodextrin (HPbetaCD) as vehicle. compound was administered intravenously to nude mice at a dose of 25 mg/kg; format: ADME, organism-based; design: dose 25 mg/kg, route intravenous; conditions: mouse, in vivo, iv; method in brief: as §3
[7] = Maximum concentration (Cmax) using 20%aqueous hydroxypropyl-beta-cyclodextrin (HPbetaCD) as vehicle. compound was administered orally to nude mice at a dose of 25 mg/kg; format: ADME, organism-based; design: dose 25 mg/kg, route oral; conditions: mouse, in vivo, po; method in brief: as §3
[8] = biological target: T1, Protein farnesyltransferase; experiment: Inhibition of [3H]FPP incorporation into His6-H-Ras-CVLS by farnesyl transferase; format: protein-complex assay
[9] = (§4) Half life was administered by using 20%aqueous hydroxypropyl-beta-cyclodextrin (HPbetaCD) as vehicle to nude mice at a dose of 25mpk,; format: ADME, organism-based; conditions: mouse, in vivo, 25 mg/kg
[10] = (§5) Area under curve was determined using 20%aqueous hydroxypropyl-beta-cyclodextrin (HPbetaCD) as vehicle. Compound was administered orally to nude mice at a dose of 25 mg/kg; format: ADME, organism-based; design: dose 25 mg/kg, route oral; conditions: mouse, in vivo, po; method in brief: as §3
[11] = Bioavailability in mouse (nude) (dose 0.4% Methylcellulose (MC) as vehicle 25 mg/kg); format: ADME, organism-based; conditions: in vivo
[12] = Maximum concentration (Cmax) using 0.4% Methyl cellulose (MC) as vehicle. compound was administered intravenously to nude mice at a dose of 25 mg/kg; format: ADME, organism-based; design: dose 25 mg/kg, route intravenous; conditions: mouse, in vivo, iv; method in brief: as §3
[13] = Maximum concentration (Cmax) using 0.4% Methyl cellulose (MC) as vehicle. compound was administered orally to nude mice at a dose of 25 mg/kg; format: ADME, organism-based; design: dose 25 mg/kg, route oral; conditions: mouse, in vivo, po; method in brief: as §3
[14] = Area under curve was determined using 0.4% Methyl cellulose (MC) as vehicle. Compound was administered intravenously to nude mice at a dose of 25 mg/kg; format: ADME, organism-based; design: dose 25 mg/kg, route intravenous; conditions: mouse, in vivo, iv; method in brief: as §3
[15] = Area under curve was determined using 0.4% Methyl cellulose (MC) as vehicle. Compound was administered orally to nude mice at a dose of 25 mg/kg; format: ADME, organism-based; design: dose 25 mg/kg, route oral; conditions: mouse, in vivo, po; method in brief: as §3
NIH-3T3 (Mus musculus) [16] = experiment: Inhibition of tumor colony formation in soft agar
[17] = Half life was administered by using 0.4% Methyl cellulose (MC) as vehicle to nude mice at a dose of 25mpk; conditions: mouse, in vivo, 25 mg/kg
[18] = Area under curve was determined using 20%aqueous hydroxypropyl-beta-cyclodextrin (HPbetaCD) as vehicle. Compound was administered orally to nude mice at a dose of 25 mg/kg (Run time = 7 hr); format: ADME, organism-based; design: dose 25 mg/kg, route oral; conditions: mouse, in vivo, po
Method in brief: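 Nude mice received 25 mpk in 20% aqueous hydroxypropyl-β-cyclodextrin, by the route the line gives. Serum was collected over a shortened 7-h run rather than 24 h. Each time point used sera from different animals.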

[19] = as §2; format: organism-based; design: dose 25 mg/kg; method in brief: as §3
[20] = as §5; format: organism-based; design: dose 25 mg/kg; method in brief: as §3
Mus musculus = experiment: as §1; format: organism-based
[21] = as §4; format: organism-based

O=C(CC1CCN(S(=O)(=O)c2ccccc2)CC1)N1CCC([C@H]2c3ncc(Br)cc3CCc3cc(Cl)cc(Br)c32)CC1
IC50 [1]: 76.1 nM

CCN(CC)C(=O)CN1CCC(CC(=O)N2CCC([C@H]3c4ncc(Br)cc4CCc4cc(Cl)cc(Br)c43)CC2)CC1
IC50 [2]: 40 nM
IC50 (NIH-3T3 (Mus musculus) [3]): 300 nM

CCOC(=O)CNC(=O)N1CCC(CC(=O)N2CCC([C@H]3c4ncc(Br)cc4CCc4cc(Cl)cc(Br)c43)CC2)CC1
IC50 (NIH-3T3 (Mus musculus) [3]): 310 nM

NC(=O)CN1CCC(CC(=O)N2CCC([C@H]3c4ncc(Br)cc4CCc4cc(Cl)cc(Br)c43)CC2)CC1
bioavailability [4]: 60.2%
AUC [5]: 20300 ng·h/mL
Cmax [6]: 30 µM
Cmax [7]: 1.94 µM
IC50 [2]: 6 nM
IC50 [8]: 2.1 nM
half-life [9]: 240 min
AUC [10]: 12200 ng·h/mL
IC50 (NIH-3T3 (Mus musculus) [3]): 70 nM

O=C(O)c1cncc(C(=O)N2CCC(CC(=O)N3CCC([C@H]4c5ncc(Br)cc5CCc5cc(Cl)cc(Br)c54)CC3)CC2)c1
IC50 [2]: > 1000 nM
IC50 [1]: 0.8 nM
IC50 (NIH-3T3 (Mus musculus) [3]): > 500 nM

N#CCC(=O)N1CCC(CC(=O)N2CCC([C@H]3c4ncc(Br)cc4CCc4cc(Cl)cc(Br)c43)CC2)CC1
bioavailability [11]: 8.6%
Cmax [12]: 23.4 µM
Cmax [13]: 330 nM
AUC [14]: 4090 ng·h/mL
AUC [15]: 350 ng·h/mL
IC50 [2]: < 10 nM
IC50 (NIH-3T3 (Mus musculus) [16]): 120 nM
half-life [17]: 45.6 min

NC(=O)c1cncc(C(=O)N2CCC(CC(=O)N3CCC([C@H]4c5ncc(Br)cc5CCc5cc(Cl)cc(Br)c54)CC3)CC2)c1
IC50 [2]: 21 nM
IC50 [1]: 2.2 nM
IC50 (NIH-3T3 (Mus musculus) [3]): 500 nM

CN(C)C(=O)C(=O)N1CCC(CC(=O)N2CCC([C@H]3c4ncc(Br)cc4CCc4cc(Cl)cc(Br)c43)CC2)CC1
bioavailability [4]: 30%
AUC [5]: 7530 ng·h/mL
AUC at 7 h [18]: 2260 ng·h/mL
Cmax [6]: 26.3 µM
Cmax [7]: 3.2 µM
IC50 [2]: 10 nM
half-life [9]: 62.4 min
IC50 (NIH-3T3 (Mus musculus) [3]): 120 nM

NCC(=O)N1CCC(CC(=O)N2CCC([C@H]3c4ncc(Br)cc4CCc4cc(Cl)cc(Br)c43)CC2)CC1
AUC [19]: 125000 ng·h/mL
AUC [20]: 5840 ng·h/mL
bioavailability (Mus musculus): 4.7%
Cmax [6]: 80 µM
Cmax [7]: 2.92 µM
T1/2 [21]: 1.4 h

O=C(CC1CCN(CC(=O)N2CCOCC2)CC1)N1CCC([C@H]2c3ncc(Br)cc3CCc3cc(Cl)cc(Br)c32)CC1
IC50 [2]: 25 nM
IC50 [8]: 5.3 nM
IC50 (NIH-3T3 (Mus musculus) [3]): 100 nM

O=C(CC1CCN(C(=O)c2cc[n+]([O-])cc2)CC1)N1CCC([C@H]2c3ncc(Br)cc3CCc3cc(Cl)cc(Br)c32)CC1
bioavailability [11]: 14.6%
bioavailability [4]: 115%
Cmax [12]: 19.8 µM
Cmax [13]: 1070 nM
AUC [14]: 13700 ng·h/mL
AUC [15]: 2000 ng·h/mL
AUC [5]: 13700 ng·h/mL
Cmax [6]: 19.8 µM
Cmax [7]: 9.81 µM
half-life [9]: 72 min
AUC [10]: 15700 ng·h/mL

CS(=O)(=O)N1CCC(CC(=O)N2CCC([C@H]3c4ncc(Br)cc4CCc4cc(Cl)cc(Br)c43)CC2)CC1
AUC [19]: 9520 ng·h/mL
AUC [20]: 950 ng·h/mL
bioavailability (Mus musculus): 10%
Cmax [6]: 30 µM
Cmax [7]: 1.3 µM
T1/2 [21]: 0.53 h

NS(=O)(=O)N1CCC(CC(=O)N2CCC([C@H]3c4ncc(Br)cc4CCc4cc(Cl)cc(Br)c43)CC2)CC1
AUC [19]: 26100 ng·h/mL
AUC [20]: 5600 ng·h/mL
bioavailability (Mus musculus): 22%
Cmax [6]: 30 µM
Cmax [7]: 3.6 µM
T1/2 [21]: 1.5 h
IC50 (NIH-3T3 (Mus musculus) [3]): 200 nM
